What is called logP is the decadic logarithm of the partition coefficient of the neutral form, usually between octanol and water. In general, IC50 refers to the point on the concentration scale where inhibition reaches its midpoint. As a reminder, the EC50 is the concentration at which the effect is half-maximal. Lower therefore signals a more potent agent.

Data set [1] can be described thus: Partition coefficient (logP). It counts as physicochemical. The settings on record: octanol/water.
The target of data set [2] is GABA-A receptor; anion channel. Briefly: Inhibition of [35S]TBPS binding to GABA-A receptor in rat cerebral cortex. It counts as tissue-based. An outline of the steps:
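Unwashed cortical membranes from male Sprague-Dawley rats (180-200 g), homogenized in 50 mM Tris-citrate pH 7.4 with […], centrifuged at 20000g and resuspended in buffer. Final 1 nM [35S]TBPS with 0.20-0.25 mg protein and NaCl, 90 min at 25 °C, then GF/B filtration and scintillation counting. Nonspecific binding defined with 100 µM picrotoxin.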

The target in data set [3] is T1, GABA A receptor alpha-1/beta-1/gamma-2 (Homo sapiens, UniProt P14867+P18505+P18507).
T1 sequence (P14867 whole entry): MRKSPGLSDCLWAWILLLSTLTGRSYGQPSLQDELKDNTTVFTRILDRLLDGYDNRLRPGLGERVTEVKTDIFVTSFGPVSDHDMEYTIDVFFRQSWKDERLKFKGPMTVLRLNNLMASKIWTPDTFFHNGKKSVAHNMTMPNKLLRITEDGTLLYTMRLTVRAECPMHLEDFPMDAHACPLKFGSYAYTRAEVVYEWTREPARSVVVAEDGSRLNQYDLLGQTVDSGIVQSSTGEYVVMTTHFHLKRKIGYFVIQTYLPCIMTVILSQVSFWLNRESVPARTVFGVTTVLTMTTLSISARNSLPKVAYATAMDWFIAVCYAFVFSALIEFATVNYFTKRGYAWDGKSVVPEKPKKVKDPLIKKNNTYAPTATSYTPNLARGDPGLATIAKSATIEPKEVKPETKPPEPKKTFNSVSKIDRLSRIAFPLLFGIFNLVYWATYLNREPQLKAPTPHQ
T1 sequence (P18507 whole entry): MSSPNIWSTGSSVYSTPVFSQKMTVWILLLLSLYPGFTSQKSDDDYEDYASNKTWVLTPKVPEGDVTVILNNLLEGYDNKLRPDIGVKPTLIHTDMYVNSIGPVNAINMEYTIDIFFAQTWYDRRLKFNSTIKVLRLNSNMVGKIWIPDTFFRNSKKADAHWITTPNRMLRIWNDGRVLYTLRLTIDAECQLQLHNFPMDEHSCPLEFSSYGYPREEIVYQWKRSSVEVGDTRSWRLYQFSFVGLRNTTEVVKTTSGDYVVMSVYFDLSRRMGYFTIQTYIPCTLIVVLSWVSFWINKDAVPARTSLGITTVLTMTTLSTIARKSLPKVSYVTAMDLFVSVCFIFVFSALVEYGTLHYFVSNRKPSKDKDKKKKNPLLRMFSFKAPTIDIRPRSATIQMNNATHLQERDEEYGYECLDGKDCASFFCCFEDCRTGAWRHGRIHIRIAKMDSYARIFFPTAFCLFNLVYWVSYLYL
T1 sequence (P18505 whole entry): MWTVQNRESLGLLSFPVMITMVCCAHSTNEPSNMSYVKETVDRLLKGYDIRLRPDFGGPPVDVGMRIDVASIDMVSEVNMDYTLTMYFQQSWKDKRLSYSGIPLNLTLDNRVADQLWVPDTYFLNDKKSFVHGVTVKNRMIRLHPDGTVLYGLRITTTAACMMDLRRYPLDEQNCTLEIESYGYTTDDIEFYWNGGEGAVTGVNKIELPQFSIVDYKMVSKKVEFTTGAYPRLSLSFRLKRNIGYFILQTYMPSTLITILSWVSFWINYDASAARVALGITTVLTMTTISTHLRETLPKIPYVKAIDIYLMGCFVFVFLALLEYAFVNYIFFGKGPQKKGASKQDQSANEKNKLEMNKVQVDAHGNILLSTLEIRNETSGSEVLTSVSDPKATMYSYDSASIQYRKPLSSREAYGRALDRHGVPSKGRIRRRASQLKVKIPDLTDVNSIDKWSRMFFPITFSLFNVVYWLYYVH
Briefly: Modulation of GABA-induced chloride currents in Xenopus laevis oocytes expressing human alpha-1-beta-1-gamma-2 GABA-A receptor subunits. Type of data set: functional, cell-based, Oocyte. In a few lines:
(§1)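 Human α1, β1 and γ2 subunit cDNAs in pCDM8 (1.5 ng/30 nL) injected into nuclei of defolliculated stage V-VI Xenopus oocytes, which were cultured at 19 °C in supplemented MBS. Recording by two-electrode voltage clamp at -70 mV about 24 h after injection, with MBS perfusion at room temperature. Compounds came from 10 mM DMSO stocks diluted in MBS. Responses were normalized to a GABA control response, either EC20 or 10 mM GABA.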

In data set [4] the target is T2, GABA A receptor alpha-1/beta-1/gamma-2 (Homo sapiens) (UniProt P14867+P18507+P18505). Briefly: Direct activation of chloride currents (percentage of 10 mM GABA response) in Xenopus laevis oocytes expressing human alpha-1-beta-1-gamma-2 GABA-A receptor subunits. It counts as functional, cell-based. The note with it: Oocyte. In a few lines:
as §1

For data set [5], the target named is T1, GABA A receptor alpha-1/beta-1/gamma-2. Briefly: Direct activation of chloride current in Xenopus laevis oocytes expressing human alpha-1-beta-1-gamma-2 GABA-A receptor subunits. It counts as functional, cell-based, Oocyte. In a few lines: as §1
The target in data set [6] is T2, GABA A receptor alpha-1/beta-1/gamma-2 (Homo sapiens). Briefly: Modulation of GABA-induced chloride currents (percentage of GABA EC20 response) against human alpha-1-beta-1-gamma-2 GABA-A receptor subunits expressed in Xenopus laevis oocytes. It counts as functional, cell-based. The note with it: Oocyte. An outline of the steps: as §1
Data set [7] concerns GABA-A receptor; anion channel. Briefly: In vitro inhibition of [35S]TBPS binding to Gamma-aminobutyric acid A (GABA-A) receptor of rat cerebral cortex (No displacement). It counts as tissue-based.

For the molecule `CC(C)c1cc(NC(=O)C(F)(F)F)cc(C(C)C)c1O`, the logP in data set [1] stood at 4.46. The molecule also registered an IC50 in data set [2] of 14 µM.
For `CC(C)c1cc(C=O)cc(C(C)C)c1O` the same measures were 4.3 and 5.8 µM.
`CC(C)c1cc(Cl)cc(C(C)C)c1O`: the logP in data set [1] amounted to 5.34. The molecule further gave an IC50 in data set [2] of 1.44 µM. The EC50 in data set [3] amounted to 10 µM; in data set [5], 38 µM. Moreover, the Max activation in data set [4] was 37%. The Max potentiation in data set [6] came out at 205%.
In data set [2], `CC(C)c1cccc(C(C)C)c1OC(=O)c1ccccc1` came in with an IC50 of 15.2 µM.
As for `COc1c(C(C)C)cccc1C(C)C`, the IC50 in data set [2] turned out to be 37 µM.
In turn, `CC(C)c1cc([N+](=O)[O-])cc(C(C)C)c1O` showed a logP in data set [1] of 4.71. In addition, the IC50 in data set [2] was determined as 1.95 µM.
Take `CCN(CC)CC(=O)Oc1c(C(C)C)cccc1C(C)C`: the IC50 in data set [2] was 21.8 µM.
Turning to `CC(C)c1cc([N+](C)(C)C)cc(C(C)C)c1O.[I-]`, the IC50 result in data set [7] was “Not Active”.
In data set [2], `COC(CNCC(=O)Oc1c(C(C)C)cccc1C(C)C)OC` returned an IC50 of 15.6 µM. This counts as double-digit micromolar.
`CC(C)c1cccc(C(=O)O)c1O`: in data set [7], the IC50 result is listed as “Not Active”.
Consider `CC(C)c1cc(NS(C)(=O)=O)cc(C(C)C)c1O`, for which the logP in data set [1] amounted to 3.14. In addition, the IC50 in data set [2] stood at 131 µM.
On the same counts, the results for `CC(C)c1cc(CN(C)C)cc(C(C)C)c1O` are 2.5 and 739 µM.
In turn, `COC(=O)c1cccc(C(C)C)c1O` returned an IC50 in data set [2] of 39.5 µM.
Turning to `CC(C)c1cc(C(=O)c2ccccc2)cc(C(C)C)c1O`, the logP in data set [1] was found to be 5.91. This molecule also registered an IC50 in data set [2] of 0.85 µM. For the same molecule, the values for the EC50 in data set [3] and in data set [5] were 9 µM and 47 µM, respectively. In data set [4], this molecule displayed a Max activation of 41%. Further, the Max potentiation in data set [6] turned out to be 220%.
In data set [1], `COS(=O)(=O)c1cc(C(C)C)c(O)c(C(C)C)c1` had a logP of 3.7. In addition, the IC50 in data set [2] amounted to 9.4 µM.
For `CC(C)c1cc(N(C)C)cc(C(C)C)c1O` the same measures were 4.52 and 5.7 µM.
Consider `CC(C)c1cc(N)cc(C(C)C)c1O`, for which the logP in data set [1] was determined as 3.1. In addition, the IC50 in data set [2] worked out at 23.6 µM.
In data set [2], `CC(C)c1cccc(C(C)C)c1OC(=O)CN1CCCC1` returned an IC50 of 6.52 µM.
Consider `CC(C)c1cc(I)cc(C(C)C)c1O`, for which the logP in data set [1] worked out at 5.75. For the same molecule, the IC50 in data set [2] worked out at 1.2 µM. Moreover, the EC50 in data set [3] is 12 µM; in data set [5], 51 µM. Besides, in data set [4], the Max activation is 36%. Also, the Max potentiation in data set [6] is 311%.
Consider `CC(C)c1cccc(C(C)C)c1O` [PROPOFOL], for which, in data set [1], the logP is 4.33. The values for the EC50 in data set [3] and in data set [5] were 8 µM and 44 µM, respectively. This molecule yielded a Max activation in data set [4] of 38%. Moreover, the Max potentiation in data set [6] was 296%.
For the molecule `CC(C)c1cccc(C(C)C)c1OC(=O)CN1CCOCC1`, in data set [7], the IC50 result is “Not Active”.
Take `CC(=O)Nc1cc(C(C)C)c(O)c(C(C)C)c1`: the IC50 result in data set [7] was “Not Active”.
Molecule `CC(C)c1cc(Br)cc(C(C)C)c1O` gave a logP in data set [1] of 5.49. The molecule further displayed an IC50 in data set [2] of 1.07 µM. The EC50 in data set [3] amounted to 12 µM; in data set [5], 38 µM. Also, the Max activation in data set [4] is 34%. For the same molecule, in data set [6], the Max potentiation was determined as 223%.
In the case of `CC(=O)Oc1c(C(C)C)cccc1C(C)C`, the IC50 in data set [2] came to 8.5 µM. In other words, the single-digit micromolar range.
As to `CCCN(CCC)CC(=O)Oc1c(C(C)C)cccc1C(C)C`, the IC50 entry in data set [7] is “Not Active”.
